Compound activity: PubChem, several laboratories
Only some compounds are listed: those with a hit (about 1.2% of all), similar ones and a draw of the others.
zfTRPN1 agonist – activates the zebrafish TRPN1 channel; activation, % at 3 µM; AID 1424; 220,000 compounds, 0.18% hits; HEK293 zebrafish TRPN1-YFP, Fluo-8 calcium fluorescence; 100% = response to 87 µM carbachol;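 active = activation above its plate's cutoff, the mean activation of test wells on that plate plus 3 SD, cut at about 19% in these data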;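 also: 0% = DMSO alone and 100% = 87 µM carbachol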
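Material: zebrafish TRPN1-YFP in HEK293 cells; Doses: single test compound dose, 3 µM nominal, 0.3% DMSO; Timing: dye loading 1 h at 37 °C, then 30 min room temperature; Technique: intracellular calcium fluorescence with Fluo-8; Benchmarks: high carbachol 87 µM, low DMSO alone.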
TRPML3 ag – agonists of human TRPML3 channel | HEK293 TRPML3-YFP, Fluo-8 calcium fluorescence; 100% = the carbachol control signal | activation, % at 3 µM | 220,000 compounds, 0.29% hits | Q8TDD5;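 active = activation above its plate's cutoff, the mean activation of the plate's test wells plus 3 SD, cut at about 12% in these data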;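 also: 0% = DMSO only wells and 100% = carbachol wells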
Target sequence (Q8TDD5 whole entry, looked up): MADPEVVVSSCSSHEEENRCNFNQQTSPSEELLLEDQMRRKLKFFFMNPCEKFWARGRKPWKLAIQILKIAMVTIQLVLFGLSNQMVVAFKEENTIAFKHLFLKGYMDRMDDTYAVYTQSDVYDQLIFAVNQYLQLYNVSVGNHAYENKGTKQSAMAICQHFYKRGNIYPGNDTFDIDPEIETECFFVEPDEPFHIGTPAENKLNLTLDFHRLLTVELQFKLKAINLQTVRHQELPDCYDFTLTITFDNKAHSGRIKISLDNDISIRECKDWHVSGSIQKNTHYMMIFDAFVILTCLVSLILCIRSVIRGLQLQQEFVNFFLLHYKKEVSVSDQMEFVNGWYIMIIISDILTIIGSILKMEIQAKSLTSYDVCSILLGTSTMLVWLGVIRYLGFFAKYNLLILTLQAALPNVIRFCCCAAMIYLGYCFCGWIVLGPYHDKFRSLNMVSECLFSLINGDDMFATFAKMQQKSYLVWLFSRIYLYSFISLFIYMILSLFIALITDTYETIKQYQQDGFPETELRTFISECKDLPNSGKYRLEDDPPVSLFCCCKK
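Test system: TRPML3-YFP stable HEK293 cells. Doses: single point at 3 µM. Incubation: dye loading 1 h 37 °C then 30 min ambient, 125 s read. Signal: Fluo-8 calcium dye fluorescence, ex 470-495, em 515-575 nm. Measure: percent activation from peak-to-basal fluorescence ratio, scaled between DMSO and carbachol.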
CRFBP-R2 block – antagonists of CRF-binding protein/CRF-R2 receptor complex. HEK293 CRF-R2/CRF-BP, CRF-induced calcium fluorescence. inhibition, % at 11.8 µM. 350,000 compounds, 0.59% hits. AID 588475;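 active = inhibition of the ligand-induced calcium signal above about 50% at the single tested concentration, limit read from the data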
CRFR2-BP ag – CRF-BP/CRF-R2 complex agonism. HEK293 CRF-R2/CRF-BP, calcium dye fluorescence (FLIPR); percent of saturating CRF peptide response. activation, % at 13.2 µM. 350,000 compounds, 0.46% hits;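 active = activation of at least 50%, plus an integration ratio under a set limit after plate pattern correction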;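 also: plate controls were neutral control wells without compound for no effect and CRF at EC100 for full effect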
Numbers without * were called inactive; nt = no result shown.

SMILES	zfTRPN1 agonist	TRPML3 ag	CRFBP-R2 block	CRFR2-BP ag
CC1=C(C(=O)OCc2ccccc2)C(/C=C/c2ccccc2)N2C(=O)CCSC2=N1 (stereo not given)	-2	0	69*	3
Cc1ccc(CNC(=O)CCC(=O)c2cccs2)cc1	-1	0	59*	1
c1ccc(-c2sc3ccccc3c2-c2ccc(OCCN3CCCC3)cc2)cc1	nt	nt	0	5
CCC1CCCCN1c1nc2c(C=O)c(C)nn2c2ccccc12 (stereo not given)	-1	0	-4	-1
Cc1nc2ccccc2c(=O)n1NC(=O)c1ccc(Cl)cc1	nt	nt	-7	-1
CCCCCCCC1=NN(c2ccc(S(=O)(=O)O)cc2)C(=O)C1N=O (stereo not given)	nt	nt	22	0
CN(/N=C/c1ccccc1O)C(=S)c1ccccc1	nt	nt	7	1
COc1ccc(OC)c(-c2cc(C(=O)O)c3cc4ccccc4cc3n2)c1	nt	nt	50*	3
CNS(=O)(=O)c1cccc(C(=O)NCC(c2ccco2)N(C)C)c1 (stereo not given)	nt	nt	111*	0
Cc1cc(F)ccc1NCc1ccccc1[N+](=O)[O-]	-1	0	41	2
CCOC(=O)c1c(C)sc2c1N(C(=O)CN(CC)CC)c1cc(Cl)ccc1S2	-3	0	-26	4
COc1ccc(C(C(=O)NC2CCCCC2)N(Cc2cccs2)C(=O)Cc2c[nH]c3ccccc23)cc1OC (stereo not given)	-1	0	52*	3
COc1ccc(NS(=O)(=O)c2ccc(N3CCOCC3)c(NC(=O)c3ccc(F)cc3)c2)cc1	-1	0	-19	-1
CC12CCC(C(=O)Nc3ncc([N+](=O)[O-])s3)(OC1=O)C2(C)C (stereo not given)	4	2	63*	11
C/C=C(\C)C(=O)OC1[C@H](OC(C)=O)C2(CO)C(CC1(C)C)C1=CCC3C4(C)CCC(O[C@@H]5O[C@H](C(=O)O)[C@@H](O[C@@H]6O[C@H](CO)[C@@H](O)[C@H](O)[C@H]6O)[C@H](O)[C@H]5O[C@H]5O[C@H](CO)[C@@H](O)[C@H](O)[C@H]5O)[C@](C)(CO)C4CCC3(C)[C@]1(C)C[C@H]2O (stereo not given in full)	nt	nt	-65	159*
Cc1nc(Cl)c(C#N)cc1-c1ccccc1	-1	0	6	-3
Cc1cc(C)cc(NC2=NC3(CCCCC3)N=C(N)N2)c1	1	1	2	2
Cc1cc(/C=N/NC(N)=S)c(O)c(/C=N/NC(N)=S)c1	41*	16*	-73	157*
CC(C)Oc1ccc(C(=O)Nc2nnc(C3=COCCO3)o2)cc1	nt	nt	-3	-2
COc1ccccc1-n1c(SC)nc2c(sc(=S)n2-c2ccccc2)c1=O	nt	nt	21	1
CC(=O)C1=C(O)C(=O)N(c2cc(C(C)(C)C)on2)C1c1ccc(Br)cc1 (stereo not given)	-1	0	-7	1
Cc1ccc(S(=O)(=O)N2CCOCC2)cc1NC(=O)COC(=O)CCOc1ccc(C(C)(C)C)cc1	nt	nt	5	2
COc1cccc(-c2ccc3ncnc(NCc4cccs4)c3c2)c1	nt	nt	54*	-2
COc1cc(C(=O)OCC(=O)Nc2ccc(C(C)=O)cc2)ccc1OCC(=O)N1CCOCC1	0	0	16	-2
CC#CCCC(=O)N1C=Cc2ccccc2C1C#N (stereo not given)	2	1	56*	-1
SMILES	zfTRPN1 agonist	TRPML3 ag	CRFBP-R2 block	CRFR2-BP ag
COc1cc(C(=O)NC2CC(C)(C)Cc3c2cnn3-c2ccccc2)cc(OC)c1OC (stereo not given)	nt	nt	57*	0
COC(=O)c1c(NC(=O)CSc2nc3ccccc3c(=O)n2Cc2ccco2)sc(C)c1C	0	0	-5	-1
Cc1cccc(S(=O)(=O)C(C#N)c2nc3ccccc3nc2N2CCCC2)c1 (stereo not given)	1	2	-17	64*
Clc1ccc2nncn2n1	1	1	77*	0
NC(=O)c1oc2ccccc2c1NC(=O)c1nc2ccccc2s1	0	0	8	1
CCOc1cc(/C=C2/SC(=S)NC2=O)ccc1OC(=O)c1ccco1	-1	0	69*	-3
Cc1ccc(Cn2nnc(C(=O)Nc3cccc(C)c3C)c2N)cc1	36*	17*	-103	105*
Cc1ccc(OCC(=O)N2CCN(c3nnc(-c4ccc(C)cc4)c4ccccc34)CC2)cc1	-1	-1	68*	-1
N/C(CN1CCCCC1)=N\S(=O)(=O)c1cc(Cl)cc(Cl)c1	1	0	113*	-2
CN(CC(=O)Nc1ccc(F)cc1)C(=O)c1ccccc1Sc1ccccc1C#N	nt	nt	-2	-1
CN1c2ccccc2C(O)=C(C(=S)Nc2ccc(Cl)cc2)S1(=O)=O	5	2	59*	0
CCn1nc([N+](=O)[O-])c(C(C#N)c2nc3cc(C(F)(F)F)ccc3s2)c(Cl)c1=O (stereo not given)	-2	-1	68*	28
CN(C)c1ccc(/C=C/C(=O)c2cccc(Br)c2)cc1	163*	92*	-346	278*
CC(=O)Nc1ccc(NC(=O)C2CCCN(c3ncccn3)C2)cc1 (stereo not given)	-1	1	-7	-1
Cc1csc(=O)n1CC(=O)Nc1nc2ccccc2s1	nt	nt	16	1
Cc1cc(O)ccc1C1(c2ccc(O)cc2C)OC(=O)c2ccccc21	1	-1	-31	1
CCOC(=O)c1ccc(NC(=S)N2CCSC2c2ccc(Br)cc2)cc1 (stereo not given)	10	6	-100	101*
O=C(NNC(=S)NC(=O)c1cccc([N+](=O)[O-])c1)c1ccc(Br)cc1	nt	nt	-69	122*
CCCCCCCNC(=O)c1cc(-c2ccncc2)nc2ccccc12	nt	nt	-28	1
O=C(Nc1cccc(C(F)(F)F)c1)C1C2CC3OC(=O)C1C3C2 (stereo not given)	1	1	4	1
Cc1nn(C(=O)c2c(-c3ccccc3)noc2C)c(C)c1N=Nc1cc(C(F)(F)F)cc(C(F)(F)F)c1	1	0	53*	5
Cc1ccccc1CN(C)C(=O)COC(=O)c1ccc2[nH]c(C)c(C)c2c1	nt	nt	64*	1
CCS(=O)(=O)c1ncc(Cl)c(C(=O)Nc2ccccc2OC)n1	nt	nt	20	0
CC(C(=O)NC1C(=O)N2C(C(=O)O)=C(CSc3nnnn3C)CSC12)n1cc(Br)cn1 (stereo not given)	1	1	7	-2
O=C(Nc1cccnc1)c1ccc(N2CCCC2)c([N+](=O)[O-])c1	3	1	15	-2
SMILES	zfTRPN1 agonist	TRPML3 ag	CRFBP-R2 block	CRFR2-BP ag
CCN(CC)c1ccc2cc(C(=O)Nc3ccccn3)c(=O)oc2c1	2	0	-206	263*
CC1(C)C[C@H](O)[C@@]23C[C@@H](OC2=O)[C@]2(C)C(=CCC4[C@@]5(C)CC[C@H](O)C(C)(C)C5CC[C@]42C)[C@@H]3C1 (stereo not given in full)	nt	nt	-43	74*
COc1cccc(NC(=O)COC(=O)c2ccccc2C(=O)N2CCN(c3ccccc3)CC2)c1	0	1	69*	0
Cc1nn(Cc2ccc(Cl)cc2)c(C)c1NC(=O)Cn1nc([N+](=O)[O-])c(Cl)c1C	0	1	17	4
Cc1cccc(N2C(=O)c3cccc4c(N(C)CCO)ccc(c34)C2=O)c1	39*	30*	-216	191*
COc1cccc(NC(=O)CCSc2nnc3scc(-c4ccccc4)n23)c1	-1	-1	8	-1
CC(C)(C)c1ccc(OCC(=O)NNC(=O)CCc2ccccc2)cc1	-1	-1	-10	-1
CCc1ccc(NC(=O)Cn2nc(C(=O)O)c3ccccc3c2=O)cc1	nt	nt	58*	3
